Results: paper PMC7962621 (Cell, 2019)

Columns and labels:
[1] = test system: CD4 T cells from DQ8+ T1D subjects; assay: CFSE proliferation assay with immobilized peptide/DQ8 complexes, T1D subjects; assay type: cell-based, human; conditions: peptide-loaded DQ8 immobilized (10 μM), 7 days, CFSElow CD4 T cells; n = 3
In short: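 Freshly isolated PBMCs were washed in warm PBS and labelled with 1 μM CFSE for 1–2 min at 37 °C, then quenched with chilled medium. Thrombin-cleaved, CLIP-free DQ8 monomers (0.5 μM) were loaded with peptide (100 μM) for 72 h at 37 °C in pH 5.5 citrate phosphate buffer, then immobilized in wells. Unstimulated cells served as negative control and anti-CD3/CD28 as positive control.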

[2] = relative to native insulin; ref Wang et al., 2018; cited from earlier work
DQ8 = conditions: two registers placing nonacidic residues at P1 and P9; background statement; cited from earlier work

Substance	Stimulation of CD4 T cells from DQ8+ T1D subjects [1]	Fold potency vs native insulin B:9–23 [2]	Binding of insulin B:9–23 peptide to DQ8 (DQ8)
CARQRFWSGPLFDYW [h-Id]	no significant responses	–	–
SHLVEALYLVCGEEG [mimotope]	–	100 fold	–
native insulin: insulin B:9–23 peptide SHLVEALYLVCGERG	no significant responses	–	binds poorly to DQ8
SHLVEELYLVAGEEG [superagonist]	–	about 1,000 fold	–
